Experimental data reported in ChEMBL document CHEMBL3853270, “Influence of Birch Bark Triterpenes on Keratinocytes and Fibroblasts from Diabetic and Nondiabetic Donors” (2016).
Activity calls are given as the source filed them. No cut-off for these calls is given here.

Key:
Assay type in all cases: functional
Keratinocyte [1] = experiment: Effect on growth factor related gene expression in diabetic adult human primary keratinocytes assessed as PDGFB mRNA levels at 1.96 uM after 6 hrs by qPCR analysis
Method in brief: (§1)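 Primary human keratinocytes (nondiabetic young or adult, diabetic adult donors) were exposed to compound for 6 h, with 0.1% DMSO as solvent control. Total RNA came from 400 000 cells per sample and was assayed on a Fluidigm Biomark high-throughput qPCR chip. Results are fold change vs solvent control, from 2−4 independent experiments on two donors per group, with SD. Groups were compared by one-way ANOVA with Bonferroni post-test.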

Fibroblast [2] = experiment: Effect on pro-inflammatory related gene expression in non-diabetic adult human primary fibroblasts assessed as PTGS2 mRNA levels at 9.81 uM after 6 hrs by qPCR analysis
Fibroblast [3] = experiment: Effect on chemokines related gene expression in non-diabetic young human primary fibroblasts assessed as CCL2 mRNA levels at 1.96 uM after 6 hrs by qPCR analysis
Fibroblast [4] = experiment: Effect on chemokines related gene expression in non-diabetic adult human primary fibroblasts assessed as IL8 mRNA levels at 9.81 uM after 6 hrs by qPCR analysis
Fibroblast [5] = experiment: Effect on antiinflammatory related gene expression in non-diabetic young human primary fibroblasts assessed as SOCS3 mRNA levels at 1.96 uM after 6 hrs by qPCR analysis
Method in brief: (§2)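 Primary dermal fibroblasts from one nondiabetic young, one nondiabetic adult and one diabetic adult donor; 320 000 cells per sample, 6 h at 1.96 or 9.81 μM. RNA measured on a high-throughput qPCR chip. Fold change versus 0.1% DMSO control, four independent experiments, SD, one-way ANOVA with Bonferroni post-test.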

Fibroblast [6] = experiment: Effect on pro-inflammatory related gene expression in non-diabetic adult human primary fibroblasts assessed as IL6 mRNA levels at 9.81 uM after 6 hrs by qPCR analysis
Fibroblast [7] = experiment: Effect on transcription factor related gene expression in non-diabetic adult human primary fibroblasts assessed as JUN mRNA levels at 9.81 uM after 6 hrs by qPCR analysis
Keratinocyte [8] = experiment: Effect on AQP3 mRNA expression levels in non-diabetic adult human primary keratinocytes at 1.96 uM after 6 hrs by qPCR analysis
Method in brief: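 Primary keratinocytes from nondiabetic young and adult and diabetic adult donors; 400 000 cells per sample, 6 h exposure at 1.96 or 9.81 μM. RNA extracted and read on a high-throughput qPCR chip. Results are fold change versus 0.1% DMSO solvent control from 5−7 independent experiments over two donors per group, SD, one-way ANOVA with Bonferroni post-test.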

Fibroblast [9] = experiment: Effect on antiinflammatory related gene expression in diabetic adult human primary fibroblasts assessed as NFKBIA mRNA levels at 9.81 uM after 6 hrs by qPCR analysis; method in brief: as §2
Fibroblast [10] = experiment: Effect on growth factor related gene expression in non-diabetic adult human primary fibroblasts assessed as GDF15 mRNA levels at 9.81 uM after 6 hrs by qPCR analysis
Method in brief: (§3)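 Primary human dermal fibroblasts (young or adult nondiabetic, adult diabetic donor) were treated for 6 h against a 0.1% DMSO solvent control. RNA from 320 000 cells per sample was measured by Fluidigm Biomark high-throughput qPCR. Values are fold change relative to solvent control, from four independent experiments, with SD. One-way ANOVA with Bonferroni post-test was applied.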

Keratinocyte [11] = experiment: Effect on pro-inflammatory related gene expression in non-diabetic adult human primary keratinocytes assessed as IL1R1 mRNA levels at 1.96 uM after 6 hrs by qPCR analysis
Fibroblast [12] = experiment: Effect on growth factor related gene expression in non-diabetic young human primary fibroblasts assessed as GDF15 mRNA levels at 1.96 uM after 6 hrs by qPCR analysis; method in brief: as §3
Keratinocyte [13] = experiment: Effect on cellular connection related gene expression in non-diabetic adult human primary keratinocytes assessed as GJB2 mRNA levels at 1.96 uM after 6 hrs by qPCR analysis
Fibroblast [14] = experiment: Effect on pro-inflammatory related gene expression in non-diabetic adult human primary fibroblasts assessed as IL1R1 mRNA levels at 9.81 uM after 6 hrs by qPCR analysis
Keratinocyte [15] = experiment: Effect on cellular connection related gene expression in diabetic adult human primary keratinocytes assessed as GJB2 mRNA levels at 9.81 uM after 6 hrs by qPCR analysis
Fibroblast [16] = experiment: Effect on adhesion molecules related gene expression in non-diabetic adult human primary fibroblasts assessed as ICAM1 mRNA levels at 9.81 uM after 6 hrs by qPCR analysis
Method in brief: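 Dermal fibroblasts from nondiabetic adult and diabetic adult donors, exposed for 6 h at 1.96 or 9.81 μM. ICAM-1 and VCAM-1 mRNA measured by standard qRT-PCR, n = 3. Fold change versus 0.1% DMSO control, SD, one-way ANOVA with Bonferroni post-test.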

[17] = Effect on wound healing activity in diabetic adult human primary fibroblasts assessed as upregulation of soluble ICAM1 protein levels at 1.96 uM after 24 hrs by bead-based suspension array analysis; conditions: Fibroblast
Fibroblast [18] = experiment: Effect on antiinflammatory related gene expression in non-diabetic young human primary fibroblasts assessed as NFKBIA mRNA levels at 1.96 uM after 6 hrs by qPCR analysis; method in brief: as §2
Fibroblast [19] = experiment: Effect on pro-inflammatory related gene expression in non-diabetic young human primary fibroblasts assessed as IL6 mRNA levels at 9.81 uM after 6 hrs by qPCR analysis
[20] = Effect on wound healing activity in diabetic adult human primary keratinocytes assessed as upregulation of IL1RA protein levels at 1.96 uM after 24 hrs by bead-based suspension array analysis; conditions: Keratinocyte
[21] = Effect on wound healing activity in diabetic adult human primary fibroblasts assessed as upregulation of RANTES protein levels at 1.96 uM after 24 hrs by bead-based suspension array analysis; conditions: Fibroblast
Fibroblast [22] = experiment: Effect on growth factor related gene expression in non-diabetic adult human primary fibroblasts assessed as VEGFA mRNA levels at 9.81 uM after 6 hrs by qPCR analysis; method in brief: as §3
Keratinocyte [23] = experiment: Effect on cellular connection related gene expression in non-diabetic adult human primary keratinocytes assessed as CLDN4 mRNA levels at 9.81 uM after 6 hrs by qPCR analysis
Keratinocyte [24] = experiment: Effect on pro-inflammatory related gene expression in non-diabetic young human primary keratinocytes assessed as IL1R1 mRNA levels at 9.81 uM after 6 hrs by qPCR analysis
Keratinocyte [25] = experiment: Effect on cellular connection related gene expression in non-diabetic young human primary keratinocytes assessed as GJB2 mRNA levels at 9.81 uM after 6 hrs by qPCR analysis
Fibroblast [26] = experiment: Effect on pro-inflammatory related gene expression in diabetic adult human primary fibroblasts assessed as PTGS2 mRNA levels at 9.81 uM after 6 hrs by qPCR analysis
Keratinocyte [27] = experiment: Effect on growth factor related gene expression in non-diabetic adult human primary keratinocytes assessed as VEGFA mRNA levels at 9.81 uM after 6 hrs by qPCR analysis; method in brief: as §1
Fibroblast [28] = experiment: Effect on antioxidant related gene expression in non-diabetic young human primary fibroblasts assessed as SOD2 mRNA levels at 9.81 uM after 6 hrs by qPCR analysis
Fibroblast [29] = experiment: Effect on antioxidant related gene expression in non-diabetic adult human primary fibroblasts assessed as SOD2 mRNA levels at 9.81 uM after 6 hrs by qPCR analysis

C=C(C)[C@@H]1CC[C@]2(CO)CC[C@]3(C)[C@H](CC[C@@H]4[C@@]5(C)CC[C@H](O)C(C)(C)[C@@H]5CC[C@]43C)[C@@H]12 [BETULIN]
fold change (FC) (Keratinocyte [1]): 1
fold change (FC) (Fibroblast [2]): 179
fold change (FC) (Fibroblast [3]): 4.3
fold change (FC) (Fibroblast [4]): 991
fold change (FC) (Fibroblast [5]): 3
fold change (FC) (Fibroblast [6]): 246
fold change (FC) (Fibroblast [7]): 3.1
fold change (FC) (Keratinocyte [8]): 0.8
fold change (FC) (Fibroblast [9]): 1.4
fold change (FC) (Fibroblast [10]): 3.2
fold change (FC) (Keratinocyte [11]): 0.7
fold change (FC) (Fibroblast [12]): 3.7
fold change (FC) (Keratinocyte [13]): 0.7
fold change (FC) (Fibroblast [14]): 4.9
fold change (FC) (Keratinocyte [15]): 0.9
fold change (FC) (Fibroblast [16]): 152
Activity [17]: Active
fold change (FC) (Fibroblast [18]): 2.9
fold change (FC) (Fibroblast [19]): 55
Activity [20]: Active
Activity [21]: Active
fold change (FC) (Fibroblast [22]): 2
fold change (FC) (Keratinocyte [23]): 1.5
fold change (FC) (Keratinocyte [24]): 1
fold change (FC) (Keratinocyte [25]): 0.8
fold change (FC) (Fibroblast [26]): 2.9
fold change (FC) (Keratinocyte [27]): 1.7
fold change (FC) (Fibroblast [28]): 2.2
fold change (FC) (Fibroblast [29]): 18
